{"source": "ChEMBL document CHEMBL5214998", "about": "“Development of Macrocyclic PRMT5-Adaptor Protein Interaction Inhibitors” (J Med Chem, 2022)", "key": {"PRMT5/MEP50 complex [1]": {"molecular_target": "PRMT5/MEP50 complex (Homo sapiens, UniProt O14744+Q9BQA1)", "sequence (O14744 whole entry)": "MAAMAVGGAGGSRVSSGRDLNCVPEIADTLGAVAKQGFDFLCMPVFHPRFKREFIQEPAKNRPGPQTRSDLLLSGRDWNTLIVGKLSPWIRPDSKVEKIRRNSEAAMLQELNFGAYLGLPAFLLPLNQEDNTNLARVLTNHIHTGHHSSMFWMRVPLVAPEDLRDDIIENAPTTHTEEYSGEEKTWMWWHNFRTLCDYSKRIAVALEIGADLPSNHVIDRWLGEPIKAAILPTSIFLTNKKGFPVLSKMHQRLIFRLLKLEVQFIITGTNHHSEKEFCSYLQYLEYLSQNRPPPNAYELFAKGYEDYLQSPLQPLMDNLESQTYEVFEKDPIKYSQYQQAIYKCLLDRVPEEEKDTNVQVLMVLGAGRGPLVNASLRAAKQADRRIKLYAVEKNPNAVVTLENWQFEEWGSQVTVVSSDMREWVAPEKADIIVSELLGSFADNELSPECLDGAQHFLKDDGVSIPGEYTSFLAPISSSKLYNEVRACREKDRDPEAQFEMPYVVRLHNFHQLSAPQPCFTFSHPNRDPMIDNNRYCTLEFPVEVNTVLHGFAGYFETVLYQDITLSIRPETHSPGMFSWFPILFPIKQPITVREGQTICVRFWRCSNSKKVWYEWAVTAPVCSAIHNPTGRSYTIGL", "sequence (Q9BQA1 whole entry)": "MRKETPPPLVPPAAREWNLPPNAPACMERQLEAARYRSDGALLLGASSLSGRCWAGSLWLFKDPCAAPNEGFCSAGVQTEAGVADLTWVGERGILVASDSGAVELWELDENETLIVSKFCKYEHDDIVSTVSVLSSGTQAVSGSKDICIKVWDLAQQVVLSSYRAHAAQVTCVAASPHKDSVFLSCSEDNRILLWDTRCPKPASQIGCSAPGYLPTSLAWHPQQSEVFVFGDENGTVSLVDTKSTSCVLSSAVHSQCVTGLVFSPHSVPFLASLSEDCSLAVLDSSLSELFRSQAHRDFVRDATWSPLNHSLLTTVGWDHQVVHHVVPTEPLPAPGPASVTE", "test": "Binding affinity to PRMT5/MEP50 (unknown origin) assessed as dissociation constant by FITC- Competitive binding assay", "format": "protein-complex assay"}, "PRMT5/MEP50 complex [2]": {"molecular_target": "T1, PRMT5/MEP50 complex (Homo sapiens, UniProt O14744)", "T1 sequence (O14744 whole entry)": "as the sequence (O14744 whole entry) above", "T1 sequence (Q9BQA1 whole entry, further chain)": "as the sequence (Q9BQA1 whole entry) above", "test": "Binding affinity to PRMT5/MEP50 (unknown origin) assessed as inhibition constant by FITC- Competitive binding assay", "format": "protein-complex assay", "how_it_was_run": "(§1)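 Competitive FP: 1 nM FITC-labeled tracer peptide with PRMT5-MEP50 (194 nM with tracer 50; 600 nM with tracer 21); unlabeled peptide titrated as two-fold dilutions in 50 mM HEPES, 250 mM NaCl, 1 mM TCEP, 0.01% Tween 20, pH 8.0; room temperature up to 1 h 45 min; read 485/535 nm; triplicate.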"}, "[3]": {"test": "Stability in human U2OS cells assessed as half life incubated upto 24 hrs by HPLC analysis", "format": "ADME, cell-based", "settings": "U2OS cell lysate"}, "PRMT5/MEP50 complex [4]": {"molecular_target": "T1, PRMT5/MEP50 complex", "test": "Inhibition of PRMT5/MEP50 (unknown origin) incubated for 1 to 2 hrs in presence of tracer 21 by competitive fluorescence polarization assay", "format": "protein-complex assay", "how_it_was_run": "as §1"}, "PRMT5/MEP50 complex [5]": {"molecular_target": "T1, PRMT5/MEP50 complex", "test": "Inhibition of PRMT5/MEP50 (unknown origin) incubated for 1 to 2 hrs in presence of tracer 50 by competitive fluorescence polarization assay", "format": "protein-complex assay", "how_it_was_run": "as §1"}, "[6]": {"test": "Inhibition of full length human ICLN/PRMT5 (unknown origin) protein-protein interaction by fluorescence polarization assay"}, "Flp-In-T-REx-293 [7]": {"system": "Flp-In-T-REx-293", "test": "Inhibition of PRMT5/RioK1 protein-protein interaction in human Flp-In-T-REx-293 cells over-expressed with GFP-RioK1 at 50 uM incubated for 2 hrs by immunoprecipitation assay", "format": "cell-based", "how_it_was_run": "(§2)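 S100 extracts from induced Flp-In T-REx 293 cells expressing GFP-tagged proteins were treated with peptide at 50 µM (or DMSO) for 1 h at room temperature. GFP-Trap beads were then added for 2 h at 4 °C and washed. Co-purified PRMT5, MEP50, RioK1 and pICln were detected by immunoblot with fluorescent secondary antibodies.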"}, "Flp-In-T-REx-293 [8]": {"system": "Flp-In-T-REx-293", "test": "Inhibition of PRMT5/RioK1 protein-protein interaction in human Flp-In-T-REx-293 cells over-expressed with GFP-PRMT5 at 50 uM incubated for 2 hrs by immunoprecipitation assay", "format": "cell-based", "how_it_was_run": "as §2"}}, "note": "Activity calls are given as the source filed them. No cut-off for these calls is given here."}
{"molecule": "CC(=O)N[C@H](C(=O)N1CCC[C@H]1C(=O)N[C@H]1CCCCCC[C@H](C(=O)N[C@@H](CC(=O)O)C(=O)N[C@@H](C)C(=O)N[C@@H](CC(=O)O)C(=O)N[C@@H](CCCCNC(=S)Nc2ccc3c(c2)C(=O)OC32c3ccc(O)cc3Oc3cc(O)ccc32)C(N)=O)NC(=O)[C@H](Cc2ccccc2)NC(=O)[C@H](CCC(N)=O)NC1=O)C(C)C", "values": [{"measurement": "Kd", "setting": "PRMT5/MEP50 complex [1]", "result": "> 2000", "unit": "nM"}]}
{"molecule": "CC(C)[C@H](NC(=O)[C@H](CCCNC(=N)N)NC(=O)[C@H](CO)NC(=O)COCCOCCNC(=S)Nc1ccc2c(c1)C(=O)OC21c2ccc(O)cc2Oc2cc(O)ccc21)C(=O)N[C@H](C(=O)N1CCC[C@H]1C(=O)N[C@H]1CCCC[C@H](C(=O)N[C@@H](CC(=O)O)C(=O)N[C@@H](C)C(=O)N[C@@H](CC(=O)O)C(N)=O)NC(=O)[C@H](Cc2ccccc2)NC(=O)[C@H](CCC(N)=O)NC1=O)C(C)C", "values": [{"measurement": "Kd", "setting": "PRMT5/MEP50 complex [1]", "result": "> 2000", "unit": "nM"}]}
{"molecule": "Ac-SRVVPGQFDDAD-NH2", "values": [{"measurement": "Ki", "setting": "PRMT5/MEP50 complex [2]", "result": 1800, "unit": "nM"}]}
{"molecule": "Ac-VPGQFDDAD-NH2", "values": [{"measurement": "half-life", "setting": "[3]", "result": 4.4, "unit": "h"}, {"measurement": "IC50", "setting": "PRMT5/MEP50 complex [4]", "result": 2490, "unit": "nM"}, {"measurement": "Ki", "setting": "PRMT5/MEP50 complex [2]", "result": 862, "unit": "nM"}, {"measurement": "IC50", "setting": "PRMT5/MEP50 complex [5]", "result": 5300, "unit": "nM"}]}
{"molecule": "CC(C)[C@H](NC(=O)[C@H](CCCNC(=N)N)NC(=O)[C@H](CO)NC(=O)COCCOCCNC(=S)Nc1ccc2c(c1)C(=O)OC21c2ccc(O)cc2Oc2cc(O)ccc21)C(=O)N[C@H](C(=O)N1CCC[C@H]1C(=O)N[C@H]1CCNC(=O)CC[C@H](C(=O)N[C@@H](CC(=O)O)C(=O)N[C@@H](C)C(=O)N[C@@H](CC(=O)O)C(N)=O)NC(=O)[C@H](Cc2ccccc2)NC(=O)[C@H](CCC(N)=O)NC1=O)C(C)C", "values": [{"measurement": "Kd", "setting": "PRMT5/MEP50 complex [1]", "result": "> 2000", "unit": "nM"}]}
{"molecule": "CC(=O)N[C@H](C(=O)N1CCC[C@H]1C(=O)N[C@H]1CCCCC[C@@H](C(=O)N[C@@H](CC(=O)O)C(=O)N[C@@H](C)C(=O)N[C@@H](CC(C(=O)O)C(=O)O)C(N)=O)NC(=O)[C@H](Cc2ccc([N+](=O)[O-])cc2)NC(=O)[C@H](CCC(N)=O)NC1=O)C(C)C", "values": [{"measurement": "IC50", "setting": "[6]", "result": 654, "unit": "nM"}, {"measurement": "inhibition", "setting": "Flp-In-T-REx-293 [7]", "result": "Active"}, {"measurement": "inhibition", "setting": "Flp-In-T-REx-293 [8]", "result": "Active"}]}
{"molecule": "CC(C)[C@H](NC(=O)[C@H](CCCNC(=N)N)NC(=O)[C@H](CO)NC(=O)COCCOCCNC(=S)Nc1ccc2c(c1)C(=O)OC21c2ccc(O)cc2Oc2cc(O)ccc21)C(=O)N[C@H](C(=O)N1CCC[C@H]1C(=O)N[C@H]1CNC(=O)CC[C@H](C(=O)N[C@@H](CC(=O)O)C(=O)N[C@@H](C)C(=O)N[C@@H](CC(=O)O)C(N)=O)NC(=O)[C@H](Cc2ccccc2)NC(=O)[C@H](CCC(N)=O)NC1=O)C(C)C", "values": [{"measurement": "Kd", "setting": "PRMT5/MEP50 complex [1]", "result": "> 2000", "unit": "nM"}]}
